What was measured:
Cannabinoid receptor 1 = Cannabinoid receptor 1 (Rattus norvegicus, UniProt P20272); assay: Displacement of [3H]CP-55940 from CB1 receptor in rat brain synaptosomal membrane; assay type: cell membranes
Procedure, shortened: (§1)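 Rat forebrain synaptosomal membranes prepared from frozen brains serve as CB1 source. Binding is competition against tritiated CP-55,940, run in 96-well filter format, and IC50 values are taken from displacement. Filters are washed in buffer containing 0.5% BSA and counted by scintillation. Ki is the mean of three independent experiments, each run in duplicate.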

Cannabinoid receptor 2 = Cannabinoid receptor 2 (Mus musculus, UniProt P47936); assay: Displacement of [3H]CP-55940 from CB2 receptor in mouse spleen membrane; assay type: cell membranes
Cannabinoid receptor 2, sequence (P47936 whole entry): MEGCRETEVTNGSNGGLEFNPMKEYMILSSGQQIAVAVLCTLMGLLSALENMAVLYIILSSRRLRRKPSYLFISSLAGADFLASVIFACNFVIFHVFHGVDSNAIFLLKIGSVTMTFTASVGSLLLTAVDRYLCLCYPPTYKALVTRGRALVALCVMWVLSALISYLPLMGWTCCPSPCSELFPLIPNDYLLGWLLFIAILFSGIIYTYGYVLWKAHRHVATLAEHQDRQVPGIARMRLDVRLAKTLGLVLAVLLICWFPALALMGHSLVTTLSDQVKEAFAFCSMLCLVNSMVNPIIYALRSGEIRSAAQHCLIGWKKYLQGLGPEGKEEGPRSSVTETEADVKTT
Procedure, shortened: as §1, with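 “CB2 sites are measured with” for “Rat forebrain synaptosomal”, “mouse spleen.” for “brains serve as CB1 source.”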

[1] = Selectivity for mouse CB2 receptor over rat CB1 receptor

Cannabinoid receptor 1, sequence (P20272 whole entry): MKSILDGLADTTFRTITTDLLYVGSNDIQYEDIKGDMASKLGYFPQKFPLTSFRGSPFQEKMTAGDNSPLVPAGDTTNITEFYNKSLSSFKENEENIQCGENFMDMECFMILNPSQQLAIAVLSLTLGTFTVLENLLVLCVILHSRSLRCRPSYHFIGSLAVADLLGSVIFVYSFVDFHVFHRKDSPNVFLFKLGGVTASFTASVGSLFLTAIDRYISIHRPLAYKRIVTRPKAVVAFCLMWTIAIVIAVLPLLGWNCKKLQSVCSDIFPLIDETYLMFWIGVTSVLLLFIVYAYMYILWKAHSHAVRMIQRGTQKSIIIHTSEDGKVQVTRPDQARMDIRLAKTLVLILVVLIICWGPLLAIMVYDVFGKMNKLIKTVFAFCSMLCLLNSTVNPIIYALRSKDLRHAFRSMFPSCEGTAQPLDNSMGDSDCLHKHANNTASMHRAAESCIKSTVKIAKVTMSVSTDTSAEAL

SMILES	Ki (Cannabinoid receptor 1)	Ki (Cannabinoid receptor 2)	Selectivity ratio [1]
CCCCCCCC1(c2cc(O)c3c(c2)OC(C)(C)[C@@H]2CC=C(C)C[C@@H]32)CC1 (relative stereo)	0.48 nM	4.2 nM	–
CCCCCCCC1(c2cc(O)c3c(c2)OC(C)(C)[C@@H]2CC=C(C)C[C@@H]32)CCC1	2.7 nM	52.3 nM	20
CCCCCCCC1(c2cc(O)c3c(c2)OC(C)(C)[C@@H]2CC=C(C)C[C@@H]32)CCCCC1	13.6 nM	143 nM	–
CCCCCCC1(c2cc(O)c3c(c2)OC(C)(C)[C@@H]2CC=C(C)C[C@@H]32)CCC1	1.5 nM	11.5 nM	8
CCCCCCCc1cc(O)c2c(c1)OC(C)(C)[C@@H]1CC=C(C)C[C@@H]21	8.8 nM	20.8 nM	–
CCCC/C=C\C1(c2cc(O)c3c(c2)OC(C)(C)[C@@H]2CC=C(C)C[C@@H]32)CC1	1.5 nM	1.7 nM	–
CCCCCCCC1(c2cc(O)c3c(c2)OC(C)(C)[C@@H]2CC=C(C)C[C@@H]32)CCCC1	9.9 nM	45.5 nM	–
CCCC/C=C\C1(c2cc(O)c3c(c2)OC(C)(C)[C@@H]2CC=C(C)C[C@@H]32)CCC1	0.93 nM	1.2 nM	–
CCCCCCC1(c2cc(O)c3c(c2)OC(C)(C)[C@@H]2CC=C(C)C[C@@H]32)CCCCC1	18.4 nM	23.5 nM	–
CCCC/C=C\C1(c2cc(O)c3c(c2)OC(C)(C)[C@@H]2CC=C(C)C[C@@H]32)CCCC1 (relative stereo)	0.72 nM	1.8 nM	–
CCCC/C=C\C1(c2cc(O)c3c(c2)OC(C)(C)[C@@H]2CC=C(C)C[C@@H]32)CCCCC1	3.9 nM	4.9 nM	–
